For 21 compounds, Ki, Kd and Activity results are on record in ChEMBL document CHEMBL2346581, “Increasing the efficiency of ligands for FK506-binding protein 51 by conformational control” (J Med Chem, 2013).

In test [1] the target is T1, Peptidyl-prolyl cis-trans isomerase FKBP5 (Homo sapiens, UniProt Q13451).
T1 sequence (Q13451 whole entry): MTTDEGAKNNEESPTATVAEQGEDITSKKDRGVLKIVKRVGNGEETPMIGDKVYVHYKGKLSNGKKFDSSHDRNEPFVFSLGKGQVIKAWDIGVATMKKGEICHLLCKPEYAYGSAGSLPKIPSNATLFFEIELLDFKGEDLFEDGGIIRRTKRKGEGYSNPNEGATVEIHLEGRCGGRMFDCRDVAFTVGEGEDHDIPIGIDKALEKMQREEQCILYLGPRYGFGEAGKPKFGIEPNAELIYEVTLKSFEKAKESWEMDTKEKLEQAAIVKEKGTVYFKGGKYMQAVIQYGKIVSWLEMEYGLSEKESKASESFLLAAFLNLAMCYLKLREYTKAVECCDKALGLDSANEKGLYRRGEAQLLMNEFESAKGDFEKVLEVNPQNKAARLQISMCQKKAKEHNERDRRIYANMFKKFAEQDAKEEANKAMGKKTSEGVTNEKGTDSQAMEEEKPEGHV
Briefly: Binding affinity to human FKBP51 by competitive fluorescence polarization assay. In short, it runs like this: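 Competitive fluorescence polarization binding assay against the purified FK506-binding domain of human FKBP51, run per a previously described protocol. The read-out is K_i.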
On the technique in general: Fluorescence polarisation rises when a labelled molecule tumbles more slowly, as on binding a larger partner.

Test [2] deals with Peptidyl-prolyl cis-trans isomerase FKBP1A (Homo sapiens, UniProt P62942). Put plainly: Binding affinity to FKBP12 (unknown origin) by competitive fluorescence polarization assay.
Sequence of Peptidyl-prolyl cis-trans isomerase FKBP1A (P62942 whole entry, the tested form may be a part): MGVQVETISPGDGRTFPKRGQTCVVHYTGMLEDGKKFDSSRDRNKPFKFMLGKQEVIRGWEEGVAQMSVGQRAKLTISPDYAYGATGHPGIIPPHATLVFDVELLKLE
The target in test [3] is T1, Peptidyl-prolyl cis-trans isomerase FKBP5. Put plainly: Binding affinity to human His-tagged FKBP51 FK1 domain (1 to 140) by isothermal titration calorimetric analysis. Background: ITC needs no label: the signal is the heat of the interaction.
Test [4] has as its target T2, Peptidyl-prolyl cis-trans isomerase FKBP5 (Homo sapiens) (UniProt Q13451).
T2 sequence (whole entry): T1 sequence (Q13451 whole entry)
Put plainly: Binding affinity to FKBP51 (unknown origin) assessed as increase in [3H]-dexamethasone binding to glucocorticoid receptor. Put shortly: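 Reconstituted glucocorticoid receptor (GR) hormone-binding assay. GR-containing lysates were supplemented with purified FKBP51 and incubated with ³H-dexamethasone across a range of compound concentrations. Free ³H-dexamethasone was removed with charcoal–dextran, and GR-bound ³H-dexamethasone was then measured as the read-out.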

In the case of `COc1ccc(OCCN2CC3CCCC(C2=O)N3S(=O)(=O)c2cc(Cl)cc(Cl)c2)cc1OC` (stereo not given), the Ki in test [1] is 1.2 µM.

As for `CCC(C)(C)C(=O)C(=O)N1CCCCC1C(=O)O[C@H](CCc1ccc(OC)c(OC)c1)c1cccc(OCC(=O)O)c1` (stereo not given in full), the affinity in test [1] corresponds to a Ki of 2.7 µM.

Regarding `COc1cc2c(c(OC)c1)[C@]1(C)C3CCC[C@@H](C(=O)N1CC2)N3C(=O)C(=O)[C@]1(C)CCCC[C@H]1C`, the Ki is 2.8 µM in test [2] and greater than 100 µM in test [1].

In the case of `COc1cc2c(c(OC)c1)[C@]1(C)C3CCC[C@@H](C(=O)N1CC2)N3S(=O)(=O)c1cc(Cl)cc(Cl)c1`, the Ki was 0.87 µM in test [2] and greater than 100 µM in test [1].

`COc1ccc(CC[C@@H](OC(=O)C2CCCCN2S(=O)(=O)c2cc(Cl)c(O)c(Cl)c2)c2cccc(OCCN3CCOCC3)c2)cc1OC` (stereo not given in full): the Ki in test [1] stood at 0.2 µM.

`COc1cc2c(c(OC)c1)[C@]1(C)C3CCC[C@@H](C(=O)N1CC2)N3C(=O)C(=O)c1cc(OC)c(OC)c(OC)c1`: the results for the Ki in test [2] and in test [1] were 0.5 µM and 18.1 µM, respectively.

On to `CO[C@H]1C[C@@H]2CC[C@@H](C)[C@@](O)(O2)C(=O)C(=O)N2CCCC[C@H]2C(=O)O[C@H]([C@H](C)C[C@@H]2CC[C@@H](O)[C@H](OC)C2)CC(=O)[C@H](C)/C=C(\C)[C@@H](O)[C@@H](OC)C(=O)[C@H](C)C[C@H](C)/C=C/C=C/C=C/1C` [SIROLIMUS], for which the Ki in test [1] came to 0.003 µM.

`COc1ccc(OCCOC(=O)C2CCCCN2S(=O)(=O)c2cc(Cl)cc(Cl)c2)cc1OC` (stereo not given) yielded a Ki in test [1] greater than 100 µM.

The compound `COc1ccc(OCCN2CCC3CCCC(C2=O)N3C(=O)C(=O)c2cc(OC)c(OC)c(OC)c2)cc1OC` (stereo not given) registered an inhibitory constant (Ki) in test [1] of 23.7 µM.

As for `COc1ccc(CC[C@@H](OC(=O)C2CCCCN2S(=O)(=O)c2cc(Cl)cc(Cl)c2)c2cccc(OCC(=O)O)c2)cc1OC` (stereo not given in full), in test [1], the Ki was 13.8 µM.

In the case of `CCN1CC2CCCC(C1=O)N2C(=O)C(=O)c1cc(OC)c(OC)c(OC)c1` (stereo not given), in test [1], the Ki was greater than 100 µM.

`COc1ccc(OCCN2CCC3CCCC(C2=O)N3S(=O)(=O)c2cc(Cl)cc(Cl)c2)cc1OC` (stereo not given) returned a Ki in test [1] of 8.8 µM.

As to `COc1ccc(OCCOC(=O)C2CCCCN2S(=O)(=O)c2ccc3[nH]c(=O)sc3c2)cc1OC` (stereo not given), the Kd in test [3] stood at 3.3 µM. Further, the Activity result in test [4] was “Dose-dependent effect”. For the same compound, the affinity in test [1], expressed as Ki, was 7.6 µM.

Turning to `COc1cc2c(c(OC)c1)[C@]1(C)C3CCC[C@@H](C(=O)N1CC2)N3S(=O)(=O)c1cc(Cl)c(O)c(Cl)c1`, the Ki was 2.1 µM in test [2] and greater than 100 µM in test [1].

With `COc1ccc(OCCOC(=O)C2CCCCN2S(=O)(=O)c2ccc3ncsc3c2)cc1OC` (stereo not given), the Ki in test [1] is greater than 100 µM.

`CCOC(=O)C1CCCCN1S(=O)(=O)c1ccc2[nH]c(=O)sc2c1` (stereo not given) yielded a Ki in test [1] greater than 100 µM.

`C=CC[C@@H]1/C=C(\C)C[C@H](C)C[C@H](OC)[C@H]2O[C@@](O)(C(=O)C(=O)N3CCCC[C@H]3C(=O)O[C@H](/C(C)=C/[C@@H]3CC[C@@H](O)[C@H](OC)C3)[C@H](C)[C@@H](O)CC1=O)[C@H](C)C[C@@H]2OC` [TACROLIMUS ANHYDROUS] had a Ki in test [1] of 0.08 µM.

On to `CCC(C)(C)C(=O)C(=O)N1C2CCC[C@H]1C(=O)N1CCc3cc(OC)cc(OC)c3[C@]21C`, for which the inhibitory constant (Ki) was 27.7 µM in test [2] and greater than 100 µM in test [1].

Regarding `COc1ccc(OCCN2CC3CCCC(C2=O)N3S(=O)(=O)c2ccc3[nH]c(=O)sc3c2)cc1OC` (stereo not given), in test [3], binding was put at a Kd of 10.5 µM. Besides, in test [4], the Activity result is “Dose-dependent effect”.

With `COc1ccc(OCCN2CCC3CCCC(C2=O)N3S(=O)(=O)c2ccc3[nH]c(=O)sc3c2)cc1OC` (stereo not given), binding in test [3] was put at a Kd of 0.36 µM. Further, the Activity entry in test [4] is “Dose-dependent effect”.

Regarding `COc1ccc(OCCOC(=O)C2CCCCN2C(=O)C(=O)c2cc(OC)c(OC)c(OC)c2)cc1OC` (stereo not given), in test [1], the Ki is greater than 100 µM.

What is called Ki is a measure of affinity in units of concentration, obtained from inhibition or displacement. A higher Ki goes with a looser hold on the target. The term Kd denotes the constant that tells how readily two partners part at equilibrium. A high value points to weaker binding.
